The source made the active and inactive calls. The rule behind the calls is not given here.
Key:
[1] = tested on: OVCAR-3; assay: Induction of ferroptosis in human OVCAR-3 cells at 0.001 to 10 uM in presence of ferrostatin-1 by CellTiterGlo assay; assay type: functional, cell-based; conditions: dose 0.001-10 µM
[2] = tested on: OVCAR-5; assay: Induction of apoptosis in human OVCAR-5 cells assessed as decrease in caspase-3/7 activity at 50 nM incubated for 48 hrs in presence of by ZVAD-FMK fluorescent reporter assay
[3] = tested on: OVCAR-8; assay: Induction of apoptosis in human OVCAR-8 cells assessed as increase in caspase-3/7 activity at 50 nM incubated for 48 hrs by fluorescent reporter assay
[4] = tested on: OVCAR-5; assay: Cytotoxicity against human OVCAR-5 cells assessed as reduction in colony formation at 10 nM incubated for 8 hrs measured after 15 days by crystal violet staining based analysis; assay type: functional, cell-based; conditions: time 368.0 hrs
Procedure, shortened: (§1)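 Seeded at 200 cells per dish, attached overnight, exposed 8 h to 10 nM (DMSO vehicle 0.1%), then grown 15 days in untreated growth medium. Colonies fixed with 4% paraformaldehyde, stained with 0.05% crystal violet, counted and normalised to vehicle. Mean ± SEM, three biological replicates, one-way ANOVA with Dunnett's test.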

[5] = tested on: OVCAR-3; assay: Antitumor activity against human OVCAR-3 cells xenografted in immunodeficient NCr nu/nu mouse assessed as reduction in cell survival at 0.5 mg/kg, ip administrated once per day for 4 days measured on day 7 by MTT assay; assay type: functional, organism-based; conditions: time 7.0 day
Procedure, shortened: (§2)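 Female immunodeficient NCr nu/nu mice (6–8 weeks) carried intraperitoneal polyvinylidene fluoride hollow fibres holding OVCAR3 and OVCAR8 cells (day 0). Dosed ip once daily on days 3–6 in 2% DMSO/48% PEG300/50% H₂O diluted with H₂O. Fibres retrieved on day 7; cell viability by modified MTT assay. One-way ANOVA with Dunnett's test vs vehicle.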

[6] = tested on: OVCAR-3; assay: Induction of autophagy in human OVCAR-3 cells assessed as reduction in cell viability at 25 nM incubated for 72 hrs in presence of bafilomycin by CellTiter-Blue Cell Viability assay; assay type: functional, cell-based
Procedure, shortened: (§3)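 5000 cells/well attached overnight, then treated 72 h with 25 nM alone or with bafilomycin A1 (5 nM; OVCAR8 also at 1 nM); bafilomycin alone as control. Viability by CellTiter-Blue fluorescence, normalised to vehicle. One-way ANOVA with Tukey's test.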

[7] = Toxicity in immunodeficient NCr nu/nu mouse xenografted with human OVCAR-8 cells assessed as change in body weight at 0.5 mg/kg, ip administrated once per day for 4 days measured measured on day 7 relative to control; assay type: organism-based; conditions: in vivo, 168 h, time 7 day
Procedure, shortened: (§4)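 Female immunodeficient NCr nu/nu mice, 6–8 weeks old, carried cells sealed in polyvinylidene fluoride hollow fibers implanted intraperitoneally on day 0. Dosing was i.p. once daily on days 3–6 in 2% DMSO:48% PEG300:50% H2O, diluted with H2O. Body weight was followed over the study, and fibers were retrieved on day 7.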

[8] = tested on: OVCAR-8; assay: Induction of apoptosis in human OVCAR-8 cells assessed as increase in necrotic cells at 25 nM incubated for 48 hrs by Annexin V-FITC/propidium iodide staining based analysis; assay type: functional, cell-based
Procedure, shortened: (§5)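 OVCAR5/OVCAR8 seeded at 175 000 and OVCAR3 at 190 000 cells per 60 mm dish, attached overnight, treated 48 h (10, 25 or 50 nM). Media and cells collected, PBS-washed, stained with annexin V-FITC/propidium iodide and read on a cell counter with gating per kit. Three biological replicates, mean ± SEM, Dunnett's test.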

[9] = tested on: OVCAR-8; assay: Cytotoxicity against human OVCAR-8 cells assessed as reduction in colony formation at 10 nM incubated for 8 hrs measured after 15 days by crystal violet staining based analysis; assay type: functional, cell-based; conditions: time 368.0 hrs; procedure, shortened: as §1
[10] = tested on: OVCAR-3; assay: Induction of apoptosis in human OVCAR-3 cells assessed as increase in cleaved PARP expression level at >=10 nM incubated for 72 hrs by Western blotting analysis
[11] = Cytotoxicity against human FT33 cells assessed as inhibition of cell growth for 72 hrs by CellTiter-Blue cell viability assay; assay type: toxicity, cell-based
Procedure, shortened: (§6)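 5000 cells seeded in triplicate, attached overnight, then exposed for 72 h to serial concentrations in DMSO vehicle (0.05%). Viability was read by fluorometric CellTiter-Blue. IC50 in nM comes from dose–response curves relative to DMSO control. Media: OVCAR3 in RPMI1640, OVCAR5/OVCAR8 in DMEM, hFT33 in DMEM-Ham's F12 50/50, all with 10% FBS. Data are mean ± SEM, three biological replicates.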

[12] = tested on: OVCAR-3; assay: Cytotoxicity against human OVCAR-3 cells assessed as reduction in colony formation at 10 nM incubated for 8 hrs measured after 15 days by crystal violet staining based analysis; assay type: functional, cell-based; conditions: time 368.0 hrs; procedure, shortened: as §1
[13] = tested on: OVCAR-3 (Homo sapiens); assay: Anti-ferroptotic activity against human OVCAR-3 cells assessed as decrease in lipid peroxidation at 50 nM incubated for 24 hrs in presence of ferrostatin-1 by C11-BODIPY staining based flow cytometric analysis
[14] = tested on: OVCAR-3; assay: Anti-ferroptotic activity against human OVCAR-3 cells assessed as decrease in lipid peroxidation at 50 nM incubated for 24 hrs by C11-BODIPY staining based flow cytometric analysis; assay type: functional, cell-based
Procedure, shortened: (§7)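 Cells treated 24 h with 50 nM, with or without 2 μM ferrostatin-1; lipid peroxidation read as C11-BODIPY fluorescence in the green channel by flow cytometry.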

[15] = tested on: OVCAR-5; assay: Induction of autophagy in human OVCAR-5 cells assessed as reduction in cell viability at 25 nM incubated for 72 hrs in presence of bafilomycin by CellTiter-Blue Cell Viability assay; assay type: functional, cell-based; procedure, shortened: as §3
[16] = tested on: OVCAR-8; assay: Induction of apoptosis in human OVCAR-8 cells assessed as decrease in caspase-3/7 activity at 50 nM incubated for 48 hrs in presence of by ZVAD-FMK fluorescent reporter assay
[17] = tested on: OVCAR-8; assay: Induction of autophagy in human OVCAR-8 cells assessed as reduction in cell viability at 25 nM incubated for 72 hrs in the presence of 1 nM bafilomycin by CellTiter-Blue Cell Viability assay; assay type: functional, cell-based; procedure, shortened: as §3
[18] = tested on: OVCAR-3; assay: Cytotoxicity against human OVCAR-3 cells assessed as inhibition of cell growth for 72 hrs by CellTiter-Blue cell viability assay; assay type: functional, cell-based; conditions: OVCAR-3, 72 h; procedure, shortened: as §6
[19] = tested on: OVCAR-5; assay: Inhibition of cell migration in human OVCAR-5 cells assessed as decrease in wound closure at 10 to 25 nM incubated for 48 hrs by wound healing assay; assay type: functional, cell-based; conditions: dose 10-25 nM
Procedure, shortened: (§8)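 Confluent monolayers scratched once, washed with PBS, then treated with 10 or 25 nM (paclitaxel 10 nM control) for 48 h. Scratch area imaged at 4× at 0 and 48 h, measured and normalised to vehicle. One-way ANOVA with Dunnett's test.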

[20] = tested on: OVCAR-3; assay: Induction of apoptosis in human OVCAR-3 cells assessed as increase in apoptotic cells at 25 nM incubated for 48 hrs by Annexin V-FITC/propidium iodide staining based analysis; assay type: functional, cell-based; procedure, shortened: as §5
[21] = tested on: OVCAR-3; assay: Induction of apoptosis in human OVCAR-3 cells assessed as decrease in caspase-3/7 activity at 50 nM incubated for 48 hrs in presence of by ZVAD-FMK fluorescent reporter assay
[22] = tested on: OVCAR-3; assay: Anti-ferroptotic activity against human OVCAR-3 cells assessed as decrease in lipid peroxidation at 50 nM incubated for 24 hrs in presence of ferrostatin-1 by C11-BODIPY staining based flow cytometric analysis; assay type: functional, cell-based; procedure, shortened: as §7
[23] = tested on: HeLa; assay: Induction of autophagy in human HeLa cells harboring eGFP-LC3 assessed as increase in LC3 puncta accumulation at 250 nM incubated for 4 hrs by Hoechst 33342 and DAPI staining based analysis; assay type: functional, cell-based
Procedure, shortened: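 HeLa stably expressing eGFP-LC3, 384-well plates, treated 4 h with serial dilutions starting at 250 nM, fixed in 4% formaldehyde, nuclei counterstained, imaged at 10× (FITC); LC3 puncta quantified by image analysis, normalised to DMSO, dose–response fitted.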

[24] = tested on: OVCAR-8; assay: Induction of apoptosis in human OVCAR-8 cells assessed as increase in apoptotic cells at 25 nM incubated for 48 hrs by Annexin V-FITC/propidium iodide staining based analysis; assay type: functional, cell-based; procedure, shortened: as §5
[25] = tested on: OVCAR-3 (Homo sapiens); assay: Anti-ferroptotic activity against human OVCAR-3 cells assessed as decrease in lipid peroxidation at 50 nM incubated for 24 hrs by C11-BODIPY staining based flow cytometric analysis
[26] = tested on: OVCAR-3; assay: Induction of apoptosis in human OVCAR-3 cells assessed as increase in necrotic cells at 25 nM incubated for 48 hrs by Annexin V-FITC/propidium iodide staining based analysis; assay type: functional, cell-based; procedure, shortened: as §5
[27] = Toxicity in immunodeficient NCr nu/nu mouse xenografted with human OVCAR-3 cells assessed as change in body weight at 0.5 mg/kg, ip administrated once per day for 4 days measured measured on day 7 relative to control; assay type: organism-based; conditions: in vivo, 168 h, time 7 day; procedure, shortened: as §4
[28] = tested on: OVCAR-3; assay: Induction of ferroptosis in human OVCAR-3 cells at 0.1 to 10 uM in the presence of ferrostatin-1 by CellTiterGlo assay; assay type: functional, cell-based; conditions: dose 0.1-10 µM
Procedure, shortened: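 OVCAR3 in 384-well plates (1000 cells/well), given 100 nM to 10 μM together with 2 μM ferrostatin-1, in triplicate; viability measured by CellTiter-Glo.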

[29] = tested on: OVCAR-5; assay: Induction of apoptosis in human OVCAR-5 cells at 25 nM incubated for 48 hrs by Annexin V-FITC/propidium iodide staining based analysis; assay type: functional, cell-based; procedure, shortened: as §5
[30] = tested on: OVCAR-8; assay: Cytotoxicity against human OVCAR-8 cells assessed as inhibition of cell growth for 72 hrs by CellTiter-Blue cell viability assay; assay type: functional, cell-based; procedure, shortened: as §6
[31] = tested on: OVCAR-8; assay: Inhibition of cell migration in human OVCAR-8 cells assessed as decrease in wound closure at 10 to 25 nM incubated for 48 hrs by wound healing assay; assay type: functional, cell-based; conditions: dose 10-25 nM; procedure, shortened: as §8
[32] = tested on: OVCAR-5; assay: Induction of apoptosis in human OVCAR-5 cells assessed as increase in caspase-3/7 activity at 50 nM incubated for 48 hrs by fluorescent reporter assay
[33] = tested on: OVCAR-5; assay: Cytotoxicity against human OVCAR-5 cells assessed as inhibition of cell growth for 72 hrs by CellTiter-Blue cell viability assay; assay type: functional, cell-based; conditions: OVCAR-5, 72 h; procedure, shortened: as §6
[34] = tested on: HeLa; assay: Induction of autophagic flux in human HeLa cells harbouring mCherry-eGFP-LC3 assessed as increase in number of autolysosomes at 10 nM incubated for 24 hrs by Hoechst 33342 and DAPI staining based analysis; assay type: functional, cell-based
Procedure, shortened: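 HeLa stably expressing mCherry-eGFP-LC3, 384-well plates, treated 24 h, fixed 12 min in 4% formaldehyde, nuclei stained, imaged at 10× under FITC and Texas Red filters; autolysosomes/autophagosomes quantified by high-content analysis and normalised to DMSO; chloroquine as control. Three biological replicates in duplicate.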

[35] = tested on: OVCAR-3; assay: Induction of apoptosis in human OVCAR-3 cells assessed as increase in caspase-3/7 activity at 50 nM incubated for 48 hrs by fluorescent reporter assay
[36] = tested on: OVCAR-8; assay: Antitumor activity against human OVCAR-8 cells xenografted in immunodeficient NCr nu/nu mouse assessed as reduction in cell survival at 0.5 mg/kg, ip administrated once per day for 4 days measured on day 7 by MTT assay; assay type: functional, organism-based; conditions: time 7.0 day; procedure, shortened: as §2

For `COC(=O)c1ccc([C@H]2c3[nH]c4ccccc4c3C[C@H](C(=O)OC)N2C(=O)CCl)cc1`, the Activity [1] was “inactive”.

In the case of `Cc1cc(=O)c(O)cc2c1C[C@H]1CC(C)(C)/C=C/C[C@]3(C)Oc4cc(O)c(=O)cc(C)c4C[C@H]3C[C@H](O)[C@@]1(C)O2`, the Activity [2] is reported as “Active”, the Activity [3] is reported as “Active” and the Activity [4] is reported as “Active”. The Activity [5] was “Active”, the Activity [6] was “inactive” and the Activity [7] was greater than 12%. The Activity [8] was “Active”, the Activity [9] was “Active” and the Activity [10] was “Active”. The IC50 at 72 h [11] was 170 nM, the Activity [12] was “Active” and the Activity [13] was “Active”. The Activity [14] was “Active”, the Activity [15] was “inactive” and the Activity [16] was “Active”. For the same compound, the Activity [17] was “inactive”, the IC50 [18] was 9.7 nM and the inhibition [19] was “Active”. For the same compound, the Activity [20] was “Active”, the Activity [21] was “Active” and the Activity [22] was “Active”. For the same compound, the Activity [23] was “Active”, the Activity [24] was “Active” and the Activity [25] was “Active”. The Activity [26] was “Active”, the Activity [27] was “<= 12%” and the Activity [28] was “Active”. For the same compound, the Activity [29] was “inactive”, the IC50 ([30]; OVCAR-8, 72 h) was 12 nM and the inhibition [31] was “Active”. For the same compound, the Activity [32] was “Active”, the IC50 [33] was 11 nM and the Activity [34] was “Active”. The Activity [35] was “Active” and the Activity [36] was “inactive”.

For `CO/C1=C\C(C)=C\[C@@H](C)[C@@H](O)[C@@H](C)C/C(C)=C/C=C/[C@H](OC)[C@@H]([C@@H](C)[C@@H](O)[C@H](C)[C@@]2(O)C[C@@H](O)[C@H](C)[C@@H](C(C)C)O2)OC1=O`, the Activity [30] was “Active”.

Source: ChEMBL document CHEMBL5370575, “Probing the Cytotoxic Signaling Induced by Eupenifeldin in Ovarian Cancer Models” (J Nat Prod, 2023)
